# Published values of several laboratories.
# Compare with care: the assays were run in different laboratories.
# Target: G protein-coupled receptor kinase 4 (GRK4, Homo sapiens, UniProt P32298)
Structure (SMILES),test,conditions,remaining binding
N[C@H]1CCN(c2nccc(-c3cnn4ncccc34)n2)C1,binding,1 µM,75%
CN(C)C(=O)Cn1cc(-c2nc([C@@](C)(c3ccc(-c4cnc(N)nc4)cc3)C3CC3)no2)cn1,"cell-free assay, competition with immobilised ligand",1 µM,86%
CN(CCCC(F)(F)F)c1nccc(-c2cnn3ncccc23)n1,binding,1 µM,100%
COc1cnc(Nc2cccc(S(N)(=O)=O)c2)nc1N1CCN(c2ccccc2)CC1,"binding, competition with immobilised ligand",1 µM,100%
FC(F)(F)Oc1cccc(-c2cnc3ccc(-c4ccncc4)nn23)c1,"cell-free assay, competition with immobilised ligand",5 µM,43%
O=C(NCCCN1CCOCC1)c1ccc(Nc2nccc(-c3cc4ccccc4s3)n2)cc1,"binding, competition with immobilised ligand",1 µM,1.4%
COc1cccc(CNC(=O)c2nc3scc(COCc4ccc(C(=O)O)cc4)c3c(=O)[nH]2)c1,"cell-free assay, competition with immobilised ligand",1 µM,72.1%
c1cncc(-c2cccc(Nc3nccc(NC4CCCCC4)n3)c2)c1,"binding, competition with immobilised ligand",10 µM,56%
O=C(Nc1c[nH]nc1C(=O)NC1CCNCC1)c1cc(F)cc(F)c1,"binding, competition with immobilised ligand",1 µM,100%
CCN1CCN(Cc2ccc(C(=O)Nc3ccc(C)c(Oc4ccc5c(c4)CC(=O)N5)c3)cc2C(F)(F)F)CC1,"binding, competition with immobilised ligand",1 µM,100%
Nc1c(C(=O)NCc2ccc(C(=O)NCCCC3CCCCC3)cc2)cnn1-c1ccccc1,"cell-free assay, competition with immobilised ligand",0.1 µM,100%
O=C(NCCCN1CCOCC1)c1ccc(Nc2ncc(Cl)c(-c3ccc(Cl)s3)n2)cc1,"binding, competition with immobilised ligand",1 µM,2.7%
CN(C)c1nccc(-c2cnc3ncccn23)n1,binding,1 µM,88%
Nc1cnc(N2CCc3cc(S(=O)(=O)Nc4c(F)cc(Cl)cc4F)cc(N4CCCC4=O)c32)nc1,"cell-free assay, competition with immobilised ligand",1 µM,100%
CC1CCCN1c1nccc(-c2cnn3ncccc23)n1 (stereo not drawn),binding,1 µM,75%
COc1ncc2cc3ccccc3nc2c1C#N,"cell-free assay, competition with immobilised ligand",5 µM,99%
C[C@H]1CCN(c2nccc(-c3cnn4ncccc34)n2)C1,binding,1 µM,54%
CCCCN(CCCC)C(=O)CN1C[C@H](c2cc(OC)c3c(c2)OCO3)[C@@H](C(=O)O)[C@@H]1CC(C)(C)CCC,"cell-free assay, competition with immobilised ligand",1 µM,100%
O=C(c1ccc(Nc2ncc(Cl)c(-c3cc4ccccc4s3)n2)cc1)N1CCC(N2CCCC2)CC1,"binding, competition with immobilised ligand",1 µM,3.5%
CN(C)c1ncc(F)c(-c2cnn3ncccc23)n1,binding,1 µM,100%
CCCOc1ccc([C@@H]2[C@@H](C(=O)O)[C@H](c3ccc4c(c3)OCO4)CN2CC(=O)Nc2c(CC)cccc2CC)cc1,"cell-free assay, competition with immobilised ligand",1 µM,100%
